Source: PubChem BioAssay
The list is not random: actives were taken first. Their share in the collection is about 12%.
WT yeast gro inh = growth inhibition of WT strain, primary screen, mitochondrial fusion inhibitor project, WT and mutant strains, chemical genetic | AID 1362, 2008 | inhibition, % at 10 µM | 2.1% of 190,000 active | mitochondrial fusion phenotypic screen; in the data active means inhibition above about 58%; tested in S. cerevisiae
Cl transport mod = KCC2 cotransporter modulators, thallium flux, primary screen, cell-based, HEK293 KCC2, FluoZin-2 fluorescence, MLSMR. KCC2 cells, thallium flux FluoZin-2 fluorescence. B-score of Tl+ flux slope (higher = more flux/activation; lower = inhibition) at 10 µM. AID 1456, 2008. 2.2% of 190,000 active;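 active means thallium flux slope and its plate-corrected score both differing from the plate sample mean at a set confidence after two filtering rounds, in either direction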;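 further: slope of fluorescence scaled to starting intensity during 10 to 20 s after thallium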
Diaph act CS = compounds boosting diaphorase resazurin reduction – biochemical, uHTS, resorufin fluorescence, counter-screen for diaphorase-coupled primary assays, primary screen; 0.005% of 190,000 active; activation factor at 20 µM; Diaphorase/resazurin coupled assay, 16 min; stronger effect = higher value; 1 = vehicle wells, 0 = NADH-free wells;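 active means diaphorase activity raised at least twofold by the compound at 20 µM; inactive means activation factor below 2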
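Measured by – red resorufin fluorescence at 544/590 nm excitation/emission · Test system – Clostridium kluyveri diaphorase, purified enzyme · Incubation – reaction time 16 min, room temperature · Buffer or medium – 50 mM HEPES pH 7.4 with 4.542 mM MgCl2, 0.005% Tween 20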
Diaphorase inh = diaphorase inhibitors and chemical oxidizers, primary screen, counter-screen for diaphorase-coupled primary assays, biochemical, uHTS, resorufin fluorescence; 0.69% of 190,000 active; diaphorase resazurin-to-resorufin fluorescence, NADH, 16 min; bacterial (C. kluyveri) enzyme, not human; inhibition, % at 20 µM;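 active means primary screen inhibition at 20 µM above a set limit, cut at about 50% in these data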;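 further: plate controls were DMSO with full reaction for no effect and wells lacking NADH for full effect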
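System: Bacterial diaphorase enzyme (C. kluyveri) | Incubation: 16-min room-temperature incubation before reading | Benchmarks: No-NADH positive control and DMSO neutral control | Measured by: Resorufin fluorescence 544/590 nm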
ROMK mod = ROMK potassium channel modulators, primary screen, cell-based, thallium flux, MLSMR library. 2% of 130,000 active. ATP-sensitive inward rectifier potassium channel 1 (Homo sapiens), P48048. Tet-inducible ROMK, thallium flux fluorescence; actives lie on both sides. B-score at 10 µM;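 active means signal ratio slope over the read window, or its plate-corrected B-score, at least 3 SD from the plate mean, either direction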;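 further: B-score of the F/F0 ratio slope over 7 to 12 s after thallium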
Target sequence (P48048 whole entry, looked up): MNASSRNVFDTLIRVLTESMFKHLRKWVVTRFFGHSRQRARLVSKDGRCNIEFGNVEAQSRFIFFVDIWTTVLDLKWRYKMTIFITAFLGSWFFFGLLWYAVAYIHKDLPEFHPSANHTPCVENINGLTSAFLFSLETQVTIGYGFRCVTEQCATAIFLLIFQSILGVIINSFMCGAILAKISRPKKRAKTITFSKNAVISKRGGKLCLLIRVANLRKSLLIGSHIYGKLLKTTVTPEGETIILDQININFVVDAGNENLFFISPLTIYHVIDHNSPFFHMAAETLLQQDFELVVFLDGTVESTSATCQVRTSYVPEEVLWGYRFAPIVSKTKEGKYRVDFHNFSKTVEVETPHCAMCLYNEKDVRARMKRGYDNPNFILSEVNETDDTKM
L major viab = Leishmania major promastigote growth inhibition, primary screen. Leishmania major promastigotes, resazurin fluorescence viability. AID 1063, 2008. inhibition, % at 10 µM. 9% of 200,000 active; in the data active means inhibition above about 50%;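 further: promastigotes grown with compound for 44 hours at 28 °C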
* marks the source's active call; other numbers are inactive results; / = not tested or not shown.

SMILES	WT yeast gro inh	Cl transport mod	Diaph act CS	Diaphorase inh	ROMK mod	L major viab
Cc1ccc(NC2=C(CC(=O)O)C(c3ccccc3)N(c3ccc(C)cc3)C2=O)cc1 (configuration not stated)	10.5	-1.89	0.8	23.5	-0.00922	28.5
CCNC(=O)COc1ccc(/C=N/NC(=O)c2cccnc2)cc1OC	-0.8	0.12	1	1.4	-0.338	-0.3
O=C(Cc1cccs1)N/N=C/C(Cl)=C/c1ccccc1	2.2	0.449	0.9	9.7	0.621	3.6
O=C(NNC(=O)c1cccc(-n2cnnn2)c1)c1ccccc1	5.5	0.832	0.9	6.2	-0.928	-2.2
Cc1ccc(-c2cn(-c3ccccc3)c(SCC(=O)NC3CCS(=O)(=O)C3)n2)cc1C (configuration not stated)	-19.0	11.7*	0.8	21.7	-0.484	85.5*
Cc1cccc(C)c1OCC(O)CN1CCN(c2ccccn2)CC1 (configuration not stated)	-16.2	0.253	1	4.5	0.0508	1.0
O=C(CSc1nc2cc(Cl)ccc2s1)NCc1ccc2c(c1)OCO2	-6.3	0.425	0.9	10.5	/	75.7*
COc1ccc(C(=O)Nc2ccc(N3CCOCC3)cc2)cc1S(=O)(=O)NC1CCCC1	-7.3	0.327	0.9	11.4	/	6.8
COc1ccc2nc(Nc3nc(CSc4nc5ccccc5[nH]4)cc(=O)[nH]3)nc(C)c2c1	8.3	0.066	0.8	18.3	-0.628	100.1*
CCN(CC(=O)Nc1ccc2c(c1)CCC2)Cc1nc2ccccc2c(=O)[nH]1	-10.6	0.476	0.8	16.5	/	2.5
Cc1ccc(C(=O)NCCCn2ccnc2)cc1[N+](=O)[O-]	-10.0	1.35	1.1	-6.9	0.327	10.9
Cc1ccc(Cl)cc1N1CCN(c2cccc[n+]2C)CC1	10.7	0.857	0.8	20.2	-0.549	73.6*
CN1CCN(C2=Nc3ccccc3Oc3ccc(Cl)cc32)CC1	10.8	-1.63	0.9	12.5	/	20.3
CC(=O)Nc1ccc(-c2csc(Nc3cccc(C)n3)n2)cc1	6.3	-0.996	0.8	18.8	0.186	79.2*
Fc1ccccc1COc1ccc(Br)cc1CNCc1cccnc1	37.4	-1.28	0.9	5.5	0.045	36.7
O=C(COc1ccc(Br)cc1)N1CCC(c2ccccc2)C1 (configuration not stated)	3.8	-3.05	1	-1.7	/	-3.2
CC(NC(=O)/C(=C/c1cccc([N+](=O)[O-])c1)NC(=O)c1ccco1)C(=O)O (configuration not stated)	3.7	0.242	1	-3.4	-0.0888	55.2*
Cc1cc(OCCOCCN2CCCC2)ccc1C(C)C	13.1	0.245	0.9	14.0	0.00803	99.9*
S=C(c1cn(CCOc2ccccc2)c2ccccc12)N1CCCC1	70.5*	-2.12	0.9	7.6	/	98.4*
C#CC1(NC(=O)NC(C)C)CCCCC1	4.2	0.81	1	-2.3	1.55	-6.1
N#Cc1ccsc1NC(=O)COC(=O)c1cc2ccccc2cc1O	1.4	-0.245	0.8	16.7	-0.204	79.0*
O=C1/C(=C/c2cccc3ccccc23)CCCc2ccccc21	62.8*	0.467	0.9	13.7	-0.293	7.9
CCOc1ccc(NS(=O)(=O)c2cc(OCC(N)=O)c(C)cc2Cl)cc1	-21.2	-0.414	0.9	6.5	-0.804	9.8
Cc1ccc(Cn2cc(/C=C/C(=O)O)c(-c3ccccc3)n2)cc1	3.7	-2.9	0.9	7.6	/	-4.8
CC1CC(C)CN(C(=S)Nc2ccc3nc4n(c(=O)c3c2)CCCCC4)C1 (configuration not stated)	-10.2	0.625	1	-0.4	0.0223	85.2*
SMILES	WT yeast gro inh	Cl transport mod	Diaph act CS	Diaphorase inh	ROMK mod	L major viab
CCOC(=O)C(=O)NNc1ccc(C)cc1	61.7*	-0.529	0.9	11.1	/	3.0
O=C(Nc1cccc(S(=O)(=O)N2CCOCC2)c1)c1c2c(nc3ccccc13)CCC2	4.4	-0.275	0.7	29.2	/	44.0
O=c1cc(-c2ccccc2Cl)oc2ccc([N+](=O)[O-])c(O)c12	63.6*	2.41	0.9	9.5	0.351	-2.3
CC(C)(C)NC(=O)C(c1ccncc1)N(Cc1ccc(F)cc1)C(=O)c1ccc(-c2ccccc2)[nH]1 (configuration not stated)	29.6	-3.1	0.9	9.8	0.038	98.5*
Cc1ccccc1N=Nc1c(C)[nH]n(C(N)=S)c1=O	61.2*	10.6*	0.8	20.7	-0.558	52.8*
COc1cccc(CNc2ccc(N3CCCCC3)cc2)c1OC	4.7	-1.18	0.4	59.9*	/	99.8*
CCCCCNC(=O)C1CC(=O)OC12CCCCC2 (configuration not stated)	6.6	0.0309	0.9	13.3	0.11	-6.5
